Reference: paper PMC8898323 (ChemMedChem, 2021)
Entries after “also recorded” stand apart in the source; their conditions may differ. Read-outs that look alike come from different tables or passages of the source.

Key:
[1] = target: T1, hFAAH (Homo sapiens, UniProt O00519); test: Fluorescence-based hFAAH inhibition counterscreen; type: biochemical; conditions: for hFAAH inhibition, result in words: inactive tested at 1uM
T1 sequence (O00519 1-579): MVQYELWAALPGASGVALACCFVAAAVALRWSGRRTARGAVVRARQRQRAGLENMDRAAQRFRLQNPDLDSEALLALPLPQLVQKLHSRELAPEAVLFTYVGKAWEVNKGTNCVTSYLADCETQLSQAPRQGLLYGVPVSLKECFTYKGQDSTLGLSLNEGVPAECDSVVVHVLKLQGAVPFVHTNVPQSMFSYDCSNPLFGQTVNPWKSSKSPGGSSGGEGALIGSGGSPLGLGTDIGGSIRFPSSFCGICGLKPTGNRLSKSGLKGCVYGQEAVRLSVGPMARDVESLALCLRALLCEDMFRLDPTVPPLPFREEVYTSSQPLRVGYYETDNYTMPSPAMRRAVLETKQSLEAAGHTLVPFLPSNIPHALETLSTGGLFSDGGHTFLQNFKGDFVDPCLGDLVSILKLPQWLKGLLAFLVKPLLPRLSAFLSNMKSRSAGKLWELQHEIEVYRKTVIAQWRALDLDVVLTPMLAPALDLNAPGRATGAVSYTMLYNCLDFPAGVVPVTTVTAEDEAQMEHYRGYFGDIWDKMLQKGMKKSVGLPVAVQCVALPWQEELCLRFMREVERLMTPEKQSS

[2] = target: T2, hMGL (Homo sapiens, UniProt Q99685); test: Fluorescence-based hMGL inhibition counterscreen; type: biochemical; conditions: for hMGL inhibition, result in words: inactive tested at 1uM
T2 sequence (Q99685 1-303): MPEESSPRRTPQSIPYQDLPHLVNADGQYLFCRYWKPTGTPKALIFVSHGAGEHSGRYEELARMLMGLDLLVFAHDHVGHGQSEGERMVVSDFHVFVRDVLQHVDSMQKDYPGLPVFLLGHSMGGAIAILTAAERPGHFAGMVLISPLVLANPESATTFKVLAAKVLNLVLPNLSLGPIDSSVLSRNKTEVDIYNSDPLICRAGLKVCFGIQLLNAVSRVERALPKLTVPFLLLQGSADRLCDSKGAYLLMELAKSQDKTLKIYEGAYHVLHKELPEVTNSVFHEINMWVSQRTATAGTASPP

[3] = target: T3, hABHD6 (Homo sapiens, UniProt Q9BV23); test: Fluorescence-based hABHD6 inhibition assay; type: biochemical; conditions: for inhibition at 10 µM: read-out: % inhibition hABHD6; for hABHD6 inhibition, result in words: words in table or text, table footnote c: inactive tested at 1uM; for fold loss in potency for ABHD6: versus the comparator analog named in the text
T3 sequence (Q9BV23 1-337): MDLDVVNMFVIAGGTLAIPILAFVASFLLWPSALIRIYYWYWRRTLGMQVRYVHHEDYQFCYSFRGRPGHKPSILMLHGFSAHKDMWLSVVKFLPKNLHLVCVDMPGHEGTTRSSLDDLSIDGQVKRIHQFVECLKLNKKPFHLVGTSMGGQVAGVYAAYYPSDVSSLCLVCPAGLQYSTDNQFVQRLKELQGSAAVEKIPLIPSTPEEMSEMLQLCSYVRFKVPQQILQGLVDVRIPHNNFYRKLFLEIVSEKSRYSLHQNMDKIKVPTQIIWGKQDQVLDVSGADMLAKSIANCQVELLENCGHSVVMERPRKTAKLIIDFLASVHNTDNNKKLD

[4] = tested on: ABHD6; conditions: read-out: IC50 ABHD6; activity-based protein profiling (ABPP) assay; ref 22b; cited from earlier work
[5] = Metabolic stability in human liver microsomes; type: in vitro ADME; conditions: NADPH
How it was run: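 Inhibitor pre-incubated at 37 °C with liver microsomal protein of the given species. Reaction started with NADPH, or buffer as control. Proteins precipitated, then parent remaining measured by LC-MS/MS in SRM mode to give t1/2.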

[6] = tested on: rat retina (AMPA excitotoxicity); conditions: cited from earlier work
[7] = Cassette pharmacokinetics in brain and plasma, male CD-1 mice; type: in vivo, mouse; conditions: for concentration at 15 min: iv; for concentration at 30 min / concentration at 60 min: po
How it was run: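 Male CD-1 mice (25–30 g), cassette dosing: single iv dose of 2 mg/kg and oral dose of 8 mg/kg per compound. Plasma and brain taken 15 min after iv, and 30 and 60 min after oral dosing, n = 3 per time point. Flash-frozen tissue extracted and quantified by LC-MS/MS (SRM) with internal standards.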

[8] = read-out: IC50 (nM) ± SEM hMGL, triplicate, eight concentrations
[9] = male, CD-1, mouse, brain, 8 mg/kg
[10] = male, CD-1, mouse, plasma, 8 mg/kg

Compound: O=C(O[C@H](CO)C(F)(F)F)N1CCc2c(Br)cccc2C1 [14j, (R)-1,1,1-trifluoro-3-hydroxypropan-2-yl 5-bromo-3,4-dihydroisoquinoline-2(1H)-carboxylate]
- hFAAH inhibition, result in words [1]: inactive
- hMGL inhibition, result in words [2]: inactive
- inhibition at 10 µM [3]: 35%
- hABHD6 inhibition, result in words [3]: practically inactive

Compound: O=C(OC(C(F)(F)F)C(F)(F)F)N1CCc2ccccc2C1 [14a, 1,1,1,3,3,3-Hexafluoropropan-2-yl 3,4-dihydroisoquinoline-2(1H)-carboxylate]
- hFAAH inhibition, result in words [1]: lacked activity; also recorded: inactive^c
- hMGL inhibition, result in words [2]: lacked activity; also recorded: inactive

Compound: CC1(C)C2C(=O)N(OC(=O)N3CCc4c(Br)cccc4C3)C(=O)C21 (centres unmarked) [25b, 6,6-Dimethyl-2,4-dioxo-3-azabicyclo[3.1.0]hexan-3-yl 5-bromo-3,4-dihydro isoquinoline-2(1H)-carboxylate]
- hFAAH inhibition, result in words [1]: inactive
- hMGL inhibition, result in words [2]: inactive
- fold loss in potency for ABHD6 [3]: 2 fold

Compound: O=C(OC(C(F)(F)F)C(F)(F)F)N1CC(C(c2ccccc2)c2ccccc2)C1 [10d, 1,1,1,3,3,3-Hexafluoropropan-2-yl 3-benzhydrylazetidine-1-carboxylate]
- hFAAH inhibition, result in words [1]: inactive
- IC50 [2, 8]: 348 ± 7.5 nM
- inhibition at 10 µM [3]: 37%
- hABHD6 inhibition, result in words [3]: practically inactive

Compound: CN(C1CN(C(=O)OC(C(F)(F)F)C(F)(F)F)C1)C(c1ccc(F)cc1)c1ccc(F)cc1 [9d, 1,1,1,3,3,3-Hexafluoropropan-2-yl 3-((bis(4-fluorophenyl)methyl) (methyl)amino) azetidine-1-carboxylate]
- hFAAH inhibition, result in words [1]: inactive
- IC50 [2, 8]: 83.5 ± 1.8 nM

Compound: O=C(OC(C(F)(F)F)C(F)(F)F)N1Cc2ccc(OCCN3CCOCC3)cc2C1 [22f, 1,1,1,3,3,3-Hexafluoropropan-2-yl 5-(2-morpholinoethoxy)isoindoline-2-carboxylate]
- Microsomes t1/2 min Human [5]: most stable
- AMPA-induced glia activation ([6]; rat retina): attenuated
- retina neuroprotection ([6]; rats, AMPA excitotoxicity): dose-dependent retina neuroprotection
- hFAAH inhibition, result in words [1]: inactive^f
- hMGL inhibition, result in words [2]: inactive
- brain permeability, result in words ([7]; comparing brain and plasma levels after iv administration at 15 min): brain permeable
- Kp at 15 min ([7]; male, CD-1, mouse, brain, intravenous, 2 mg/kg): 1.2
- concentration at 15 min ([7]; male, CD-1, mouse, brain, 2 mg/kg): 735 ± 56 ng/g
- concentration at 30 min [7, 9]: 248 ± 89 ng/g
- concentration at 60 min [7, 9]: 227 ± 95 ng/g
- concentration at 15 min ([7]; male, CD-1, mouse, plasma, 2 mg/kg): 633 ± 46 ng/mL
- bioavailability ([7]; male, CD-1, mouse, plasma, oral, 8 mg/kg): 28%
- concentration at 30 min [7, 10]: 180 ± 72 ng/mL
- concentration at 60 min [7, 10]: 140 ± 31 ng/mL

Compound: O=C(OC(C(F)(F)F)C(F)(F)F)N1CC(OC(c2ccc(F)cc2)c2ccc(F)cc2)C1 [6b, 1,1,1,3,3,3-Hexafluoropropan-2-yl 3-(bis(4-fluorophenyl)methoxy)azetidine-1-carboxylate]
- hFAAH inhibition, result in words [1]: inactive
- IC50 [2]: 6.4 ± 1.5 nM
- fold loss in potency for ABHD6 [3]: about 2 fold

Compound: O=C(OC(C(F)(F)F)C(F)(F)F)N1Cc2ccc(OCCN3CCCCC3)cc2C1 [22j, 1,1,1,3,3,3-Hexafluoropropan-2-yl 5-(2-(piperidin-1-yl)ethoxy)isoindoline-2-carboxylate]
- inhibition at 1 µM ([1]; read-out: % inhibition hFAAH): 71%
- hMGL inhibition, result in words [2]: inactive

Compound: N#Cc1cccc(OC(=O)N2CC(OC(c3ccc(F)cc3)c3ccc(F)cc3)C2)c1 [5a, 3-Cyanophenyl 3-(bis(4-fluorophenyl)methoxy)azetidine-1-carboxylate]
- inhibition at 0.1 µM ([1]; read-out: % inhibition hFAAH): 33%
- IC50 [2]: 66.1 ± 2.4 nM
- fold loss in potency for ABHD6 [3]: about 2 fold
